“And” between values parts separate entries of the source, which are not always exact repeats. Equal entries are not always repeated.
System: U2OS
Assay: Multiplex assay against U2OS
Format: toxicity, cell-based
Conditions: human
In short: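 Live cells carried four stains from seeding: Hoechst33342, BioTracker Green Microtubule Cytoskeleton Dye, MitoTracker Red and Annexin V Alexa Fluor 680. They were imaged on a CQ1 microscope at 37°C and 5% CO2 after compound addition. Using CellPathfinder machine-learning gating, cells were split into Hoechst high-intensity objects or normal cells, normal cells into healthy, pyknosed or fragmented nuclei, and pyknosed cells into mitotic or apoptotic; tubulin, mitochondrial-mass and membrane-permeability phenotypes are per cents of healthy-nucleus cells.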

[1] = 12 h, 1 µM, compound concentration 1 uM
[2] = 12 h, 10 µM, compound concentration 10 uM
[3] = 24 h, 1 µM, compound concentration 1 uM
[4] = 24 h, 10 µM, compound concentration 10 uM
[5] = 48 h, 1 µM, compound concentration 1 uM
[6] = 48 h, 10 µM, compound concentration 10 uM

With `CCCCCC(O)/C=C/[C@H]1C(=O)CC(O)C1C/C=C\CCCC(=O)O` (stereo not given in full) the “Population Apoptotic (%)” value [1] was 60% and 88%, the “Population Fragmented Nuclei (%)” value [1] was 28% and 15% and the “Population Healthy Nuclei (%)” value [1] was 59% and 76%. For the same molecule, the “Population Hoechst High Intensity Objects (%)” value [1] was 1% and 0%, the “Population Membrane Permeable-Phenotype (%)” value [1] was 5% and 8% and the “Population Mitochondria Different-Phenotype (%)” value [1] was 4% and 6%. For the same molecule, the “Population Normal (%)” value [1] was 98% and 99%, the “Population Pyknosed Nuclei (%)” value [1] was 12% and 8% and the “Population Tubulin-Different-Phenotype (%)” value [1] was 4% and 8%. For the same molecule, the “Total Cell Count” value [1] was 203 and 113, the “Population Apoptotic (%)” value [2] was 71% and 66% and the “Population Fragmented Nuclei (%)” value [2] was 23% and 16%. For the same molecule, the “Population Healthy Nuclei (%)” value [2] was 69% and 73%, the “Population Hoechst High Intensity Objects (%)” value [2] was 2% and the “Population Membrane Permeable-Phenotype (%)” value [2] was 8% and 10%. The “Population Mitochondria Different-Phenotype (%)” value [2] was 3% and 2%, the “Population Mitotic Cells (%)” value [2] was 28% and 33% and the “Population Normal (%)” value [2] was 97%. For the same molecule, the “Population Pyknosed Nuclei (%)” value [2] was 7% and 9%, the “Population Tubulin-Different-Phenotype (%)” value [2] was 5% and 4% and the “Total Cell Count” value [2] was 190 and 94. The “Population Apoptotic (%)” value [3] was 86% and 90%, the “Population Fragmented Nuclei (%)” value [3] was 27% and 16% and the “Population Healthy Nuclei (%)” value [3] was 63% and 74%. For the same molecule, the “Population Hoechst High Intensity Objects (%)” value [3] was 2% and 0%, the “Population Membrane Permeable-Phenotype (%)” value [3] was 3% and 5% and the “Population Mitochondria Different-Phenotype (%)” value [3] was 0% and 7%. The “Population Mitotic Cells (%)” value [3] was 13% and 9%, the “Population Normal (%)” value [3] was 98% and 99% and the “Population Pyknosed Nuclei (%)” value [3] was 8%. The “Population Tubulin-Different-Phenotype (%)” value [3] was 1% and 4%, the “Total Cell Count” value [3] was 250 and 131 and the “Population Apoptotic (%)” value [4] was 100% and 90%. For the same molecule, the “Population Fragmented Nuclei (%)” value [4] was 23% and 16%, the “Population Healthy Nuclei (%)” value [4] was 66% and 74% and the “Population Hoechst High Intensity Objects (%)” value [4] was 1% and 2%. For the same molecule, the “Population Membrane Permeable-Phenotype (%)” value [4] was 6% and 5%, the “Population Mitochondria Different-Phenotype (%)” value [4] was 4% and 1% and the “Population Mitotic Cells (%)” value [4] was 0% and 10%. The “Population Normal (%)” value [4] was 98% and 97%, the “Population Pyknosed Nuclei (%)” value [4] was 9% and 8% and the “Population Tubulin-Different-Phenotype (%)” value [4] was 4% and 2%. For the same molecule, the “Total Cell Count” value [4] was 216 and 118, the “Population Apoptotic (%)” value [5] was 89% and 100% and the “Population Fragmented Nuclei (%)” value [5] was 19% and 13%. The “Population Healthy Nuclei (%)” value [5] was 71% and 79%, the “Population Hoechst High Intensity Objects (%)” value [5] was 2% and the “Population Membrane Permeable-Phenotype (%)” value [5] was 4% and 5%. For the same molecule, the “Population Mitochondria Different-Phenotype (%)” value [5] was 3% and 4%, the “Population Mitotic Cells (%)” value [5] was 10% and 0% and the “Population Normal (%)” value [5] was 97%. The “Population Pyknosed Nuclei (%)” value [5] was 8% and 7%, the “Population Tubulin-Different-Phenotype (%)” value [5] was 2% and 3% and the “Total Cell Count” value [5] was 334 and 189. The “Population Apoptotic (%)” value [6] was 89% and 100%, the “Population Fragmented Nuclei (%)” value [6] was 23% and 21% and the “Population Healthy Nuclei (%)” value [6] was 67% and 70%. The “Population Hoechst High Intensity Objects (%)” value [6] was 3% and 2%, the “Population Membrane Permeable-Phenotype (%)” value [6] was 6% and 7% and the “Population Mitochondria Different-Phenotype (%)” value [6] was 3%. The “Population Mitotic Cells (%)” value [6] was 10% and 0%, the “Population Normal (%)” value [6] was 96% and 97% and the “Population Pyknosed Nuclei (%)” value [6] was 9% and 7%. For the same molecule, the “Population Tubulin-Different-Phenotype (%)” value [6] was 4% and 3% and the “Total Cell Count” value [6] was 302 and 161.

Source: ChEMBL document CHEMBL5724801, “EUbOPEN Chemogenomics Library - Multiplex” (2024)
